We go through 11 compounds from ChEMBL document CHEMBL4602716, “Development of Selective Histone Deacetylase 6 (HDAC6) Degraders Recruiting Von Hippel-Lindau (VHL) E3 Ubiquitin Ligase” (ACS Med Chem Lett, 2020).

Type in all cases: cell-based
Test [1] addresses T1, von Hippel-Lindau disease tumor suppressor/Protein deacetylase HDAC6 (Homo sapiens, UniProt Q9UBN7+P40337). Description: Protac activity at VHL/HDAC6 in human MM1S cells assessed as HDAC6 degradation at 100 nM measured after 6 hrs by ELISA. Put shortly:
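Linker-length screen. MM1S cells were treated with degraders at 100 nM for 6 h, and HDAC6 protein level was quantified by in-cell ELISA.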
In general terms: ELISA stands for enzyme-linked immunosorbent assay.
Target sequence in this assay (P40337 whole entry, looked up): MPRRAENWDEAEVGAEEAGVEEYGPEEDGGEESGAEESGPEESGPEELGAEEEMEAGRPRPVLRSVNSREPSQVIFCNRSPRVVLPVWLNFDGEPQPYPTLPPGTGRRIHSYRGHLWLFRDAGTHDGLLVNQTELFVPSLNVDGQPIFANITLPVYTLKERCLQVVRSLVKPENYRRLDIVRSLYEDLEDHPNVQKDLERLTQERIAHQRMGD
Target sequence in this assay (Q9UBN7 whole entry, looked up): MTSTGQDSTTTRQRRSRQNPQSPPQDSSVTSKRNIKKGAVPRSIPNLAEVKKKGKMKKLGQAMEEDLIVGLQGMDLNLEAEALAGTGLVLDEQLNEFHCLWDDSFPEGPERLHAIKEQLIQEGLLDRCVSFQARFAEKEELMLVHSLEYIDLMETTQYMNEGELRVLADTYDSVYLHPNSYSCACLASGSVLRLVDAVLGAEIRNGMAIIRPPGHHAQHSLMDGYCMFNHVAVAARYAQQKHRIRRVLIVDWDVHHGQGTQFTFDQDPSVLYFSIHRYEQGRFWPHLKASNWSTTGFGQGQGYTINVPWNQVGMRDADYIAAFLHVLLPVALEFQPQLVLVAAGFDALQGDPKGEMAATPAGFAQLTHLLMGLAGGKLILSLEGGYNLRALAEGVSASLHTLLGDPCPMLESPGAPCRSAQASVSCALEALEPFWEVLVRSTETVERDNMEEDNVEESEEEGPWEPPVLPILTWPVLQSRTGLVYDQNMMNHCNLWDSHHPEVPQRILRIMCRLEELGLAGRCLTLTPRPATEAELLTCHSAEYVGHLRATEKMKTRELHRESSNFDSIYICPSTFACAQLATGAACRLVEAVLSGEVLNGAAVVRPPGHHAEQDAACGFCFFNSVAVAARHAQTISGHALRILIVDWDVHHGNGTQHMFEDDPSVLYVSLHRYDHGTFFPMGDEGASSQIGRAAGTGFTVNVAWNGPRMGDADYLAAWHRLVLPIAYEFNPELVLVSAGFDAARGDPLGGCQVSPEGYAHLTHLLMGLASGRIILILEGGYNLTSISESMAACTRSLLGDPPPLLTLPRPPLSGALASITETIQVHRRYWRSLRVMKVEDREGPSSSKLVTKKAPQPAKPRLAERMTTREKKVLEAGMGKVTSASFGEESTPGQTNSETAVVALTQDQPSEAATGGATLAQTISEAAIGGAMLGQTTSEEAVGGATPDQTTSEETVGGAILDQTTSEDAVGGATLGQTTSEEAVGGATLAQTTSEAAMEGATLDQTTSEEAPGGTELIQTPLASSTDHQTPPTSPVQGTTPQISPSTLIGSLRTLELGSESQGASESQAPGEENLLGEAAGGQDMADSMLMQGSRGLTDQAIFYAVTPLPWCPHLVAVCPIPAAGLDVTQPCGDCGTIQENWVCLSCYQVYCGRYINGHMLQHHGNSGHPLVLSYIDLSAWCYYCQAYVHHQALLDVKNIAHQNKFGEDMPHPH

For test [2], the target named is T1, von Hippel-Lindau disease tumor suppressor/Protein deacetylase HDAC6. Nature of the test: Protac activity at VHL/HDAC6 in human MM1S cells assessed as HDAC6 degradation at 100 nM measured after 6 hrs by Western blot analysis. An outline of the steps: (§1)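 MM1S cells were treated with degraders at 100 nM for 6 h. Lysates were analysed by Western blot for HDAC6 and acetylated tubulin.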
(In general: A western blot detects proteins with antibodies after separation by electrophoresis.)
Target sequence in this assay (P40337 whole entry, looked up): as the sequence (P40337 whole entry, looked up) above
Target sequence in this assay (Q9UBN7 whole entry, looked up): as the sequence (Q9UBN7 whole entry, looked up) above

For test [3] the target is unchanged. Description: Protac activity at VHL/HDAC6 in human MM1S cells assessed as increase in tubulin acetylation at 100 nM measured after 6 hrs by Western blot analysis. An outline of the steps:
as §1
Target sequence in this assay (P40337 whole entry, looked up): as the sequence (P40337 whole entry, looked up) above
Target sequence in this assay (Q9UBN7 whole entry, looked up): as the sequence (Q9UBN7 whole entry, looked up) above

Test [4] shares this target. Description: Protac activity at VHL/HDAC6 in human MM1S cells measured after 6 hrs by ELISA. An outline of the steps: (§2)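 MM1S multiple myeloma cells exposed to degraders for 6 h. HDAC6 protein level was read by in-cell ELISA; dose-response ran from 1 nM to 3 μM. DC50 and Dmax were derived from the dose-response curve.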
Target sequence in this assay (Q9UBN7 whole entry): as the sequence (Q9UBN7 whole entry, looked up) above
Target sequence in this assay (P40337 whole entry): as the sequence (P40337 whole entry, looked up) above
Test [5] shares this target. Description: Protac activity at VHL/HDAC6 in human MM1S cells measured after 6 hrs by ELISA relative to control. Put shortly:
as §2
Target sequence in this assay (P40337 whole entry, looked up): as above
Target sequence in this assay (Q9UBN7 whole entry, looked up): as the sequence (Q9UBN7 whole entry, looked up) above

Test [6] deals with T2, Protein cereblon/Protein deacetylase HDAC6 (Homo sapiens, UniProt Q9UBN7+Q96SW2). Nature of the test: Protac activity at CRBN/HDAC6 in human MM1S cells measured after 6 hrs by ELISA. An outline of the steps:
as §2
Target sequence in this assay (Q9UBN7 whole entry): as the sequence (Q9UBN7 whole entry, looked up) above
Target sequence in this assay (Q96SW2 whole entry): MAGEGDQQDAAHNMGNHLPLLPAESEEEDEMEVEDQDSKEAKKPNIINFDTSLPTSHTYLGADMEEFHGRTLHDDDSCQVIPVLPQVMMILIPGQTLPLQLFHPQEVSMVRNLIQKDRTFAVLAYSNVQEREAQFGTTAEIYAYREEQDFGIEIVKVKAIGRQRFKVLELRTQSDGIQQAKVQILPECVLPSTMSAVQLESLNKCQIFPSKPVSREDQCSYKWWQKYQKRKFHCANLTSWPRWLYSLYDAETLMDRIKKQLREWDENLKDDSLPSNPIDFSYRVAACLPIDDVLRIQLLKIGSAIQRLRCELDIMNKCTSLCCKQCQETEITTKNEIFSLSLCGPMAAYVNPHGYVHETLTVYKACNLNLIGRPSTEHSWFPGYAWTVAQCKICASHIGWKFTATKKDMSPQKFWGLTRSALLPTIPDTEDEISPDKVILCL

In test [7] the target is T2, Protein cereblon/Protein deacetylase HDAC6. Description: Protac activity at CRBN/HDAC6 in human MM1S cells measured after 6 hrs by ELISA relative to control. An outline of the steps: as §2
Target sequence in this assay (Q96SW2 whole entry, looked up): as the sequence (Q96SW2 whole entry) above
Target sequence in this assay (Q9UBN7 whole entry, looked up): as the sequence (Q9UBN7 whole entry, looked up) above
Test [8] shares this target. Nature of the test: Protac activity at CRBN/HDAC6 in human MM1S cells assessed as increase in tubulin acetylation at 300 nM to 1 microM after 6 hrs by Western blot analysis.
Target sequence in this assay (Q96SW2 whole entry, looked up): as the sequence (Q96SW2 whole entry) above
Target sequence in this assay (Q9UBN7 whole entry, looked up): as the sequence (Q9UBN7 whole entry, looked up) above
The target is the same in test [9]. Nature of the test: Protac activity at CRBN/HDAC6 in human MM1S cells assessed as reduction in protein level at 100 nM after 30 mins by Western blot analysis.
Target sequence in this assay (Q96SW2 whole entry, looked up): as the sequence (Q96SW2 whole entry) above
Target sequence in this assay (Q9UBN7 whole entry, looked up): as the sequence (Q9UBN7 whole entry, looked up) above
Test [10] shares this target. Nature of the test: Protac activity at CRBN/HDAC6 in human MM1S cells assessed as reduction in protein level at 100 nM after 4 hrs by Western blot analysis.
Target sequence in this assay (Q96SW2 whole entry, looked up): as the sequence (Q96SW2 whole entry) above
Target sequence in this assay (Q9UBN7 whole entry, looked up): as the sequence (Q9UBN7 whole entry, looked up) above
Test [11] has as its target T3, Protein cereblon/Protein deacetylase HDAC6 (Mus musculus, UniProt Q9Z2V5+Q8C7D2).
T3 sequence (Q9Z2V5 whole entry): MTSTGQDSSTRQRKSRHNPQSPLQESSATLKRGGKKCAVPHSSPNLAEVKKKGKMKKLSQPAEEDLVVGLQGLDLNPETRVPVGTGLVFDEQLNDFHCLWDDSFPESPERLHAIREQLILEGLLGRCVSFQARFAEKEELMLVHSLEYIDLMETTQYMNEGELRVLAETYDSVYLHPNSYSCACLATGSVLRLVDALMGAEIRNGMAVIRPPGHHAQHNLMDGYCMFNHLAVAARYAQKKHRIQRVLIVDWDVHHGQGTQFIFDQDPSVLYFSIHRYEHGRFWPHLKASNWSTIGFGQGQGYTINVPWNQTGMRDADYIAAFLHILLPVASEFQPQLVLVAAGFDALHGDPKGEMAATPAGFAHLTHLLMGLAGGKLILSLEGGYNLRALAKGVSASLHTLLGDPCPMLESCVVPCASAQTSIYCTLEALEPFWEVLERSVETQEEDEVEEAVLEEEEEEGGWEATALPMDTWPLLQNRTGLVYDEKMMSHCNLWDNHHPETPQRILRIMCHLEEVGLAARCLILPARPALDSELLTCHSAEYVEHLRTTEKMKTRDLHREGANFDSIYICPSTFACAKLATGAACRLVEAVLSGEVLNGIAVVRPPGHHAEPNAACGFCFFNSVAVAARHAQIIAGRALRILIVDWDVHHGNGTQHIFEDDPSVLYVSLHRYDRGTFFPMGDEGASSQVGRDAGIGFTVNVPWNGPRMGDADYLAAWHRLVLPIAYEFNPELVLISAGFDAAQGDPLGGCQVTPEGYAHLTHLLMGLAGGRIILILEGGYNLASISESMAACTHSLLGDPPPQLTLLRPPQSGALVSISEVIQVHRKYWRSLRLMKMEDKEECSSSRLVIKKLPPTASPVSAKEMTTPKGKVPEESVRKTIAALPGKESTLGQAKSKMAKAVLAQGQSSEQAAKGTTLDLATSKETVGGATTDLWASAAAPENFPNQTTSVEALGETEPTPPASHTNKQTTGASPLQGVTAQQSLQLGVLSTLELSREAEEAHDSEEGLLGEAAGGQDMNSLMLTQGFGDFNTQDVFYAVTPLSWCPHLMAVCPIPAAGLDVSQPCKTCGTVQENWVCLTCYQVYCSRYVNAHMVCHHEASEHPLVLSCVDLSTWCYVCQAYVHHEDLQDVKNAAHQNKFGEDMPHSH
T3 sequence (Q8C7D2 whole entry): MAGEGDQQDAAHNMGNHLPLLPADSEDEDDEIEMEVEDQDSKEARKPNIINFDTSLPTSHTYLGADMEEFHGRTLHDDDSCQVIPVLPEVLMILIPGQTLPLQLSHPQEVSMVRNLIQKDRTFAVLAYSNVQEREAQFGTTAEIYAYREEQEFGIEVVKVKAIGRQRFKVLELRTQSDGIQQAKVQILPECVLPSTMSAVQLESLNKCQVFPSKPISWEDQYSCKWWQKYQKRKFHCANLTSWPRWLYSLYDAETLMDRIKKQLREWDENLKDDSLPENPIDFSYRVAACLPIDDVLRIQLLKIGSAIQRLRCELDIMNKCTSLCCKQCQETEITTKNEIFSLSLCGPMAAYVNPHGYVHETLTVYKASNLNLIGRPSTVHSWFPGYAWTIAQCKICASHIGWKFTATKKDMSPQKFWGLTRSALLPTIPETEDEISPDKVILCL
Description: Protac activity at CRBN/HDAC6 in mouse 4935 cells assessed as HDAC6 degradation after 6 hrs by ELISA. An outline of the steps:
(§3)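 Mouse 4935 cells were treated with degrader for 6 h, and HDAC6 level was measured by in-cell ELISA.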

The target of test [12] is T3, Protein cereblon/Protein deacetylase HDAC6. Description: Protac activity at CRBN/HDAC6 in mouse 4935 cells assessed as HDAC6 degradation after 6 hrs by Western blot analysis. An outline of the steps: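 Mouse 4935 cells were treated with degraders for 6 h, then analysed by Western blot for HDAC6 and acetylated tubulin.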
The target of test [13] is Protein cereblon/Protein deacetylase HDAC6 (Mus musculus) (UniProt Q9Z2V5+Q8C7D2). Description: Protac activity at CRBN/HDAC6 in mouse 4935 cells assessed as HDAC6 degradation after 6 hrs by relative to control. Put shortly: as §3

One may read the Emax as the size of the effect at its maximum, as opposed to the concentration needed.

The source made the active and inactive calls. The rule behind the calls is not given here.

Turning to `CCCCN(Cc1ccc(C(=O)NO)cc1)C(=O)Nc1ccc(OCCCCCCCCCn2cc(CCCCC(=O)N[C@H](C(=O)N3C[C@H](O)C[C@H]3C(=O)NCc3ccc(-c4scnc4C)cc3)C(C)(C)C)nn2)cc1`, the result in test [1], in test [2] and in [3] was Active.
For the compound `CCCCN(Cc1ccc(C(=O)NO)cc1)C(=O)Nc1ccc(OCCCCCCCCCCCCn2cc(CCCCC(=O)N[C@H](C(=O)N3C[C@H](O)C[C@H]3C(=O)NCc3ccc(-c4scnc4C)cc3)C(C)(C)C)nn2)cc1`, the result in [1] and in test [2] was Active. Further, in test [4], the DC50 stood at 11 nM. The Emax in test [5] was 89%.
Take `CCCCN(Cc1ccc(C(=O)NO)cc1)C(=O)Nc1ccc(OCCCCCn2cc(CCCCC(=O)N[C@H](C(=O)N3C[C@H](O)C[C@H]3C(=O)NCc3ccc(-c4scnc4C)cc3)C(C)(C)C)nn2)cc1`: the outcome in test [1] was Active.
Regarding `CCCCN(Cc1ccc(C(=O)NO)cc1)C(=O)Nc1ccc(OCCCCCCCCCCn2cc(CCCCC(=O)N[C@H](C(=O)N3C[C@H](O)C[C@H]3C(=O)NCc3ccc(-c4scnc4C)cc3)C(C)(C)C)nn2)cc1`, the outcome in test [1], in test [2] and in [3] was Active.
Regarding `CCCCN(Cc1ccc(C(=O)NO)cc1)C(=O)Nc1ccc(OCCCCCCn2cc(CCCCC(=O)N[C@H](C(=O)N3C[C@H](O)C[C@H]3C(=O)NCc3ccc(-c4scnc4C)cc3)C(C)(C)C)nn2)cc1`, in test [1], the outcome was Active.
Same read-out and setting: the same measure for `CCCCN(Cc1ccc(C(=O)NO)cc1)C(=O)Nc1ccc(OCCn2cc(CCCCC(=O)N[C@H](C(=O)N3C[C@H](O)C[C@H]3C(=O)NCc3ccc(-c4scnc4C)cc3)C(C)(C)C)nn2)cc1`: “Active”; for `CCCCN(Cc1ccc(C(=O)NO)cc1)C(=O)Nc1ccc(OCCCn2cc(CCCCC(=O)N[C@H](C(=O)N3C[C@H](O)C[C@H]3C(=O)NCc3ccc(-c4scnc4C)cc3)C(C)(C)C)nn2)cc1`: “Active”.
For the compound `CCCCN(Cc1ccc(C(=O)NO)cc1)C(=O)Nc1ccc(OCCCCCCCCn2cc(CCCCC(=O)N[C@H](C(=O)N3C[C@H](O)C[C@H]3C(=O)NCc3ccc(-c4scnc4C)cc3)C(C)(C)C)nn2)cc1`, the outcome in [1] and in [2] was Active.
For the compound `CCCCN(Cc1ccc(C(=O)NO)cc1)C(=O)Nc1ccc(OCCCCn2cc(CCCCC(=O)N[C@H](C(=O)N3C[C@H](O)C[C@H]3C(=O)NCc3ccc(-c4scnc4C)cc3)C(C)(C)C)nn2)cc1`, the result in test [1] was Active.
For `CCCCN(Cc1ccc(C(=O)NO)cc1)C(=O)Nc1ccc(OCCCCCCCn2cc(CCCCC(=O)N[C@H](C(=O)N3C[C@H](O)C[C@H]3C(=O)NCc3ccc(-c4scnc4C)cc3)C(C)(C)C)nn2)cc1`, the result in test [1] was Active.
On to `CCCCN(Cc1ccc(C(=O)NO)cc1)C(=O)Nc1ccc(OCCCCCn2cc(CNc3cccc4c3C(=O)N(C3CCC(=O)NC3=O)C4=O)nn2)cc1` (stereo unspecified), for which the DC50 came to 2.2 nM in test [6], 18 nM in test [11] and 360 nM in test [12]. The Emax in [7] is 86%; in [13], 45%. The result in [8], in test [9] and in test [10] was Active.
